Where only a bound is given, the exact number is not on record here.

Usually IC50 stands for the concentration at which inhibition is half-maximal.

The test system of the assay is BV-2. As to the kind of experiment: Anti-inflammatory activity in mouse BV2 cells assessed as reduction in LPS-induced nitric oxide production by Griess assay. Type of assay: functional, cell-based. A digest of the protocol:
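NO release from LPS-stimulated BV-2 cells was measured by the Griess reaction, and IC50 values were derived. SMT (2-methyl-2-thiopseudourea, sulfate) served as the positive control. Data come from three experiments. The procedure otherwise follows a previously published method.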
A general note: Griess reagent forms a coloured azo dye with nitrite.
Turning to `C/C=C(/C)C(=O)O[C@H]1C(C)=C[C@]23C(=O)[C@@H](C=C(C)[C@@H](O)[C@]12O)[C@H]1[C@@H](C[C@H]3C)[C@@]1(C)COC(=O)/C(C)=C/C`, the IC50 came to 28.6 µM.

For the molecule `C/C=C(\C)C(=O)OC[C@]1(C)C(=O)CC[C@@]2(C)[C@@H]3CC[C@@H]4C[C@@]3(CC[C@@H]21)C[C@@]4(O)CO`, the IC50 was 19.3 µM.

With `CC(=O)O[C@H]1C2=C(C[C@H]3OC(=O)C(C)=C13)[C@@]1(C)[C@H](CC2)C(C)(C)CC[C@@H]1O`, the IC50 is more than 50 µM.

Turning to `CC(=O)OC[C@]1(C)C(=O)CC[C@@]2(C)[C@@H]3C[C@@H]4CC[C@@]3(CC[C@@H]21)C[C@@]4(O)CO`, the IC50 was more than 50 µM.

Take `C=C[C@@]1(C)C=C2CC[C@@H]3[C@@](C)(O)[C@H](O)CC[C@@]3(C)[C@@H]2C[C@@H]1O`: the IC50 was more than 50 µM.

On to `C/C=C(/C)C(=O)O[C@@H]1/C(C)=C/[C@@]23O[C@@]2(C[C@H](C)[C@@H]3O)C(=O)[C@H](C)[C@H](OC(C)=O)[C@@H]2[C@H]([C@@H]1OC)C2(C)C`, for which the IC50 was more than 50 µM.

As for `CCC(C)C(=O)OC[C@]1(C)C(=O)CC[C@@]2(C)[C@@H]3CC[C@@H]4C[C@@]3(CC[C@@H]21)C[C@@]4(O)CO` (stereo partly specified), the IC50 is 32.6 µM.

With `C=C1C[C@@]23CC[C@@H]4C(C)(C)[C@@H](O)CC[C@@]4(C)[C@@H]2C[C@@H]1[C@@H](O)C3=O`, the IC50 was more than 50 µM.

For `CC(=O)O[C@@H]1[C@@H]2[C@H]([C@H](OC(=O)c3ccccc3)[C@H](OC(C)=O)/C(C)=C/[C@@]34O[C@@]3(C[C@H](C)[C@@H]4OC(C)=O)C(=O)[C@@H]1C)C2(C)C`, the IC50 was more than 50 µM.

On to `CO[C@H]1[C@H]2[C@@H]([C@@H](OC(C)=O)[C@@H](C)C(=O)[C@@]34C[C@H](C)[C@H](OC(C)=O)[C@]3(/C=C(\C)[C@H]1O)O4)C2(C)C`, for which the IC50 was more than 50 µM.

As to `CC1=C2C=C3CC[C@@H]4C(C)(C)CC[C@H](O)[C@@]4(C)[C@@H]3C[C@@H]2OC1=O`, the IC50 turned out to be 38.4 µM.

In the case of `CC1=C2[C@@H](O)C3=C(C[C@H]2OC1=O)[C@@]1(C)[C@H](CC3)C(C)(C)CC[C@@H]1O`, the IC50 is more than 50 µM.

With `CC(=O)O[C@H]1CCC(C)(C)[C@H]2CCC3=CC4=C(C)C(=O)O[C@@H]4C[C@H]3[C@]12C`, the IC50 is 12 µM.

For the molecule `CC1=C2C=C3CC[C@@H]4[C@@](C)(CO)CC[C@H](O)[C@@]4(C)[C@@H]3C[C@H]2OC1=O`, the IC50 was more than 50 µM.

Take `C[C@H]1C(=O)CC[C@]2(C)[C@@H]1CC[C@@]13CC[C@@H](C[C@H]12)[C@](O)(CO)C3`: the IC50 was more than 50 µM.

For the molecule `C=C1C[C@@]23CC[C@@H]4C(C)(C)C(=O)CC[C@@]4(C)[C@@H]2C[C@@H]1[C@@H](O)C3=O`, the IC50 is more than 50 µM.

In the case of `C=C[C@@]1(C)C=C2CC[C@@H]3[C@@](C)(C=O)[C@H](O)CC[C@@]3(C)[C@@H]2C[C@@H]1O`, the IC50 was found to be 32.3 µM.

On to `C=C[C@]1(C)C=C2CC[C@H]3[C@](C)(C=O)[C@@H](O)CC[C@]3(C)[C@H]2CC1` [SANDARACOPIMARADIENOLAL], for which the IC50 was more than 50 µM.

In the case of `CSC(=N)N`, the IC50 was 3.7 µM.

As for `C/C=C(/C)C(=O)O[C@H]1C(C)=C[C@]23C(=O)[C@@H](C=C(C)[C@@H](O)[C@]12O)[C@H]1[C@@H](C[C@H]3C)[C@@]1(C)COC(=O)c1ccccc1`, the IC50 was determined as 14.5 µM.

Take `C=C1C[C@@]23CC[C@@H]4C(C)(C)[C@H](O)CC[C@@]4(C)[C@@H]2C[C@@H]1[C@@H](O)C3=O`: the IC50 was more than 50 µM.

The record behind these values is ChEMBL document CHEMBL4330169, “Bioactive Diterpenoids from the Stems of Euphorbia royleana” (J Nat Prod, 2019).
